Source: ChEMBL document CHEMBL3286129, “Optimization of peptidomimetic boronates bearing a P3 bicyclic scaffold as proteasome inhibitors” (Eur J Med Chem, 2014)
Calls of active or inactive are those of the source. No cut-off for these calls is given here.

Columns and labels:
NCI-H460 = experiment: Growth inhibition of human NCI-H460 cells; type: functional
NCI-H522 = experiment: Growth inhibition of human NCI-H522 cells; type: functional
COLO 205 = experiment: Growth inhibition of human COLO205 cells; type: functional
HT-29 = experiment: Growth inhibition of human HT-29 cells; type: functional
KM12 = experiment: Growth inhibition of human KM12 cells; type: functional
SF-268 = experiment: Growth inhibition of human SF268 cells; type: functional
[1] = Growth inhibition of human SF295 cells; type: functional; conditions: SF-295
U-251 = experiment: Growth inhibition of human U251 cells; type: functional
[2] = Growth inhibition of human LOXIMVI cells; type: functional; conditions: LOX IMVI
Malme-3M = experiment: Growth inhibition of human MALME-3M cells; type: functional
M14 = experiment: Growth inhibition of human M14 cells; type: functional
SK-MEL-5 = experiment: Growth inhibition of human SK-MEL-5 cells; type: functional
[3] = Growth inhibition of human UACC257 cells; type: functional
[4] = Growth inhibition of human OVCAR3 cells; type: functional; conditions: OVCAR-3
[5] = Growth inhibition of human OVCAR4 cells; type: functional
[6] = Growth inhibition of human OVCAR8 cells; type: functional
SK-OV-3 = experiment: Growth inhibition of human SKOV3 cells; type: functional
786-0 = experiment: Growth inhibition of human 786-0 cells; type: functional
[7] = Growth inhibition of human RXF393 cells; type: functional
PC-3 = experiment: Growth inhibition of human PC3 cells; type: functional
MCF7 = experiment: Growth inhibition of human MCF7 cells; type: functional
T47D = experiment: Growth inhibition of human T47D cells; type: functional
[8] = molecular target: Proteasome Macropain subunit (Homo sapiens) (UniProt P49721); experiment: Inhibition of trypsin-like activity of 20S proteasome in human erythrocytes using Boc-Leu-Arg-Arg-AMC as substrate by fluorescence assay; type: cell-based
In short: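 Human 20S proteasome 0.0025 mg/mL at 30 °C in 50 mM Tris pH 7.4, 50 mM NaCl, 0.5 mM EDTA, 0.03% SDS, 7.5% DMSO. Varied inhibitor concentrations; AMC release monitored continuously for 10 min, ex 380/em 460 nm. Ki derived from progress-curve IC50 fit.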

Chymotrypsinogen A = Chymotrypsinogen A (Bos taurus, UniProt P00766); experiment: Inhibition of bovine pancreatic alpha-chymotrypsin using Suc-Leu-Leu-Val-Tyr-AMC as substrate by fluorescence assay; conditions: read-out: Ki
In short: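 Enzyme incubated at 20 °C in 50 mM Tris pH 8.0, 100 mM NaCl, 5 mM EDTA, 7.5% DMSO with varied inhibitor concentrations. Substrate hydrolysis followed for 10 min. Ki from progress curves; mean of three determinations.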

[9] = Cytotoxicity against human leukemia cells assessed as cell growth at 10 uM relative to control; type: functional; conditions: read-out: Activity
In short: (§1)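 Single-concentration screen against a panel of human cancer cell lines. Each value is the mean percent growth across the cell lines of that tumour subpanel.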

[10] = Cytotoxicity against human NSCLC cells assessed as cell growth at 10 uM relative to control; type: functional; conditions: read-out: Activity; in short: as §1
[11] = Cytotoxicity against human colon cancer cells assessed as cell growth at 10 uM relative to control; type: functional; conditions: Cancer cell lines, read-out: Activity; in short: as §1
[12] = Cytotoxicity against human ovarian cancer cells assessed as cell growth at 10 uM relative to control; type: functional; conditions: Cancer cell lines, read-out: Activity; in short: as §1
[13] = Cytotoxicity against human renal cancer cells assessed as cell growth at 10 uM relative to control; type: functional; conditions: Cancer cell lines, read-out: Activity; in short: as §1
[14] = Cytotoxicity against human prostate cancer cells assessed as cell growth at 10 uM relative to control; type: functional; conditions: Cancer cell lines, read-out: Activity; in short: as §1
[15] = Cytotoxicity against human breast cancer cells assessed as cell growth at 10 uM relative to control; type: functional; conditions: Cancer cell lines, read-out: Activity; in short: as §1
CCRF-CEM = experiment: Growth inhibition of human CCRF-CEM cells; type: functional
HL-60(TB) = experiment: Growth inhibition of human HL-60(TB) cells; type: functional
K562 = experiment: Growth inhibition of human K562 cells; type: functional
[16] = Growth inhibition of human MOLT4 cells; type: functional
RPMI-8226 = experiment: Growth inhibition of human RPMI8226 cells; type: functional
HOP-62 = experiment: Growth inhibition of human HOP62 cells; type: functional
NCI-H23 = experiment: Growth inhibition of human NCI-H23 cells; type: functional
[17] = read-out: LC50 (the source's name)

Chain of Proteasome Macropain subunit (Homo sapiens) (P49721 whole entry): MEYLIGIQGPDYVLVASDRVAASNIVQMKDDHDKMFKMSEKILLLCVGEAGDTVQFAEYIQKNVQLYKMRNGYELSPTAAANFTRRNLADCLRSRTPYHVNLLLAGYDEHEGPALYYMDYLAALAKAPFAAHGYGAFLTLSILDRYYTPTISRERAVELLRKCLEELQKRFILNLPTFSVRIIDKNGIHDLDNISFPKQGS

## CC(C)C[C@H](NC(=O)Cn1ccc2ccc(Br)cc2c1=O)B(O)O
NCI-H460
  GI50: 5.58 µM
  LC50: > 100 µM
  TGI: 36.8 µM
NCI-H522
  GI50: 0.59 µM
  LC50: 9.06 µM
  TGI: 2.54 µM
COLO 205
  GI50: 2.83 µM
  TGI: > 100 µM
COLO 205; [17]
  CC50: > 100 µM
HT-29
  GI50: 0.73 µM
  LC50: > 100 µM
  TGI: 5.52 µM
KM12
  GI50: 3.55 µM
  LC50: > 100 µM
  TGI: 17.3 µM
SF-268
  GI50: 3.76 µM
  LC50: > 100 µM
  TGI: 31.9 µM
[1]
  GI50: 2.03 µM
  LC50: 86.4 µM
  TGI: 15.9 µM
U-251
  GI50: 5.56 µM
  TGI: > 100 µM
U-251; [17]
  CC50: > 100 µM
[2]
  GI50: 0.43 µM
  TGI: 1.85 µM
[2]; [17]
  CC50: 7.21 µM
Malme-3M
  GI50: 4.31 µM
  TGI: > 100 µM
Malme-3M; [17]
  CC50: > 100 µM
M14
  GI50: 1.25 µM
  LC50 (concentration killing 50% of cells): > 100 µM
  TGI: 6.73 µM
SK-MEL-5
  GI50: 0.8 µM
  LC50 (concentration killing 50% of cells): 7.88 µM
  TGI: 2.65 µM
[3]; UACC-257
  GI50: 0.94 µM
  TGI: 4.51 µM
[3]; UACC-257, read-out: LC50 (the source's name)
  CC50: > 100 µM
[4]
  GI50: 0.6 µM
  LC50 (concentration killing 50% of cells): > 100 µM
  TGI: 3.95 µM
[5]; OVCAR-4
  GI50: 4.94 µM
  TGI: > 100 µM
[5]; OVCAR-4, read-out: LC50 (the source's name)
  CC50: > 100 µM
[6]; OVCAR-8
  GI50: 3.53 µM
  TGI: > 100 µM
[6]; OVCAR-8, read-out: LC50 (the source's name)
  CC50: > 100 µM
SK-OV-3
  GI50: 8.73 µM
  LC50: > 100 µM
  TGI: > 100 µM
786-0
  GI50: 4.06 µM
  TGI: > 100 µM
786-0; [17]
  CC50: > 100 µM
[7]; RXF 393
  GI50: 0.43 µM
  TGI: 1.77 µM
[7]; RXF 393, read-out: LC50 (the source's name)
  CC50: 5.99 µM
PC-3
  GI50: 6.31 µM
  TGI: > 100 µM
PC-3; [17]
  CC50: > 100 µM
MCF7
  GI50: 0.42 µM
  TGI: > 100 µM
MCF7; [17]
  CC50: > 100 µM
T47D
  GI50: 0.78 µM
  TGI: 12.4 µM
T47D; [17]
  CC50: > 100 µM
[8]
  inhibition: inactive
Chymotrypsinogen A
  Ki: 0.29 µM
[9]
  growth at 10 µM: 0.57%
[10]
  growth at 10 µM: 22%
[11]
  growth at 10 µM: 3.27%
[12]
  growth at 10 µM: 37.5%
[13]
  growth at 10 µM: -8.89%
[14]
  growth at 10 µM: 42.9%
[15]
  growth at 10 µM: 2.23%
CCRF-CEM
  GI50: 0.44 µM
  TGI: > 100 µM
CCRF-CEM; [17]
  CC50: > 100 µM
HL-60(TB)
  GI50: 0.38 µM
  TGI: 5.34 µM
HL-60(TB); [17]
  CC50: > 100 µM
K562
  GI50: 3.15 µM
  TGI: > 100 µM
K562; [17]
  CC50: > 100 µM
[16]; MOLT-4
  GI50: 0.3 µM
  TGI: 1.57 µM
[16]; MOLT-4, read-out: LC50 (the source's name)
  CC50: > 100 µM
RPMI-8226
  GI50: 0.32 µM
  TGI: > 100 µM
RPMI-8226; [17]
  CC50: > 100 µM
HOP-62
  GI50: 4.94 µM
  TGI: 27.6 µM
HOP-62; [17]
  CC50: > 100 µM
NCI-H23
  GI50: 5.05 µM
  TGI: > 100 µM
NCI-H23; [17]
  CC50: > 100 µM
